SMILES strings stand for the structures. Active and inactive are the calls of the source. The calls are words filed in the database; no cut-off is given here. Where only a bound is given, the exact number is not on record here.

A short description of data set [1]: Induction of apoptosis in mouse SM1 cells at 0.1 to 25 uM by caspase3/7 reagent based luminescence assay. The class given is cell-based. The essentials:
(§1)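 SM1 cells treated with HDAC inhibitors, with pan-HDACi and assay controls on every plate. ApoTox-Glo triplex readout: viability fluorescence 400Ex/505Em, cytotoxicity fluorescence 485Ex/520Em, then caspase 3/7 reagent read by luminescence for apoptosis.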

The nature of data set [2]: Induction of cell death in mouse SM1 cells at 0.1 to 25 uM. The data set is classed as cell-based.
Data set [3] has as its target Voltage-gated inwardly rectifying potassium channel KCNH2 (Homo sapiens, UniProt Q12809). Kind of data set: Inhibition of human ERG expressed in HEK293 cells by manual-patch clamp assay. The class given is cell-based.
Data set [4] has as its system Mus musculus. The experiment in a line: Antitumor immunity against mouse SM1 cells implanted in flank of immunocompetent C57BL/6 mouse assessed as increase in ratio of M1/M2 macrophages at 25 mg/kg, ip administered 1 week post-implantation by flow cytometry. The class given is functional, organism-based.
Data set [5] in a line: Half life in human liver microsomes in presence of NADPH. The class given is ADME, Microsome. The method, boiled down: (§2)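 Liver microsomal stability in mouse and human microsomes with NADPH; half-life in minutes.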
Data set [6] addresses T1, Protein deacetylase HDAC6 (Mus musculus) (UniProt Q9Z2V5).
T1 sequence (whole entry): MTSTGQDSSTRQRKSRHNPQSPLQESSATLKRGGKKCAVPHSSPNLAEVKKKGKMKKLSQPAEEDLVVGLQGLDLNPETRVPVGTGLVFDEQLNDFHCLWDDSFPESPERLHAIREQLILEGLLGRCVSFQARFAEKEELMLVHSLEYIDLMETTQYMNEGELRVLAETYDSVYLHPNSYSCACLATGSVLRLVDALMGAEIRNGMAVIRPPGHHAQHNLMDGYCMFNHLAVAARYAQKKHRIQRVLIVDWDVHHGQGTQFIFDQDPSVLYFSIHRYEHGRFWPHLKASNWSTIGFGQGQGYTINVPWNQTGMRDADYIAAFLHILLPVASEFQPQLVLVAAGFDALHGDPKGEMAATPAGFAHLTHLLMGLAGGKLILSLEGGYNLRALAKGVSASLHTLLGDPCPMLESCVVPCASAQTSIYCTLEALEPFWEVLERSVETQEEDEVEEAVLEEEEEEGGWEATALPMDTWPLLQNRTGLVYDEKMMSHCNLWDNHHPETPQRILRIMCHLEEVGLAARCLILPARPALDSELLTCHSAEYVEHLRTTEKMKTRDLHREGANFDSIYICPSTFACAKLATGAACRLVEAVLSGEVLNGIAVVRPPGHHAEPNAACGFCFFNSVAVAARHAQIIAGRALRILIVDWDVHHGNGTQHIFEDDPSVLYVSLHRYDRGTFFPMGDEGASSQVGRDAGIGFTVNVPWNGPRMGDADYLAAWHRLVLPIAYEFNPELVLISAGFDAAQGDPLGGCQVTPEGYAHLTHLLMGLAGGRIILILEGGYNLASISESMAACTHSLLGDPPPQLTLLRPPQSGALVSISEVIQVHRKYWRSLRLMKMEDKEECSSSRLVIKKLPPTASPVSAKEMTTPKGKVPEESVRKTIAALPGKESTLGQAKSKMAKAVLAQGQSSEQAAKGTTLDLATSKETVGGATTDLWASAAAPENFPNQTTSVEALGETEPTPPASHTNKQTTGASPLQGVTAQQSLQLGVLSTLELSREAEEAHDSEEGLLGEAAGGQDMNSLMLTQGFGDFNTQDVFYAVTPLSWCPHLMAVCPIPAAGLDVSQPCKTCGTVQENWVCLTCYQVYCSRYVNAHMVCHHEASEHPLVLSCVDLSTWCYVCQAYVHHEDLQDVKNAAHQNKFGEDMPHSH
The experiment in a line: Inhibition of HDAC6 in mouse SM1 cells assessed as reduction in IL-6 stimulated STAT3 phosphorylation at Y705 residue at 5 uM pretreated for 1 hr followed by IL-6 stimulation for overnight by western blot analysis. The data set is classed as cell-based. The method, boiled down: (§3)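 SM1 cells pretreated with 5 µM compound, then IL-6 overnight. Lysed in RIPA buffer with protease and phosphatase inhibitors, sonicated, protein quantified by BCA. Immunoblot for PD-L1 and STAT3 Y705 phosphorylation.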

Data set [7] in a line: Half life in mouse liver microsomes in presence of NADPH. The class given is ADME, Microsome. The method, boiled down: as §2
A short description of data set [8]: Cytotoxicity against mouse SM1 cells at 0.1 to 25 uM by ApoTox-Glo triplex assay. The data set is classed as cell-based. The essentials:
as §1

Data set [9] in a line: Effect on cell viability in mouse SM1 cells up to 10 uM by ApoTox-Glo triplex assay. The data set is classed as cell-based. The method, boiled down: as §1
Data set [10] can be described thus: Mutagenicity in Salmonella typhimurium TA98 assessed as induction of >= 2 fold increase in revertant colonies at 1.5 to 1000 ug/well in absence of S9 fraction by Ames test. The data set is classed as toxicity. The settings on record: salmonella enterica subsp. enterica serovar typhimurium. The essentials: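 Ames test with S. typhimurium TA98 and TA1537, with and without S9 mix. A positive call required a ≥ 2-fold (TA98) or ≥ 3-fold (TA1537) rise in mean revertant colonies over the concurrent negative/solvent control.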

In another data set the test system is PC-3. Kind of data set: Induction of cell death in human PC3 cells at 0.1 to 25 uM. The class given is cell-based. The settings on record: pc-3, 25 µM.
Data set [11] has as its system Mus musculus. The experiment in a line: Antitumor activity against mouse SM1 cells implanted in flank of immunocompetent C57BL/6 mouse assessed as reduction in tumor growth at 25 mg/kg, ip administered 1 week post-implantation measured for 18 days. The data set is classed as functional, organism-based. The essentials: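 SM1 cells passaged in vivo mouse to mouse at least five times; 1.0 × 10^6 cells in 100 µL PBS injected subcutaneously into female C57BL/6 mice 4-6 weeks old, 10 per group. Treatment ip 25 mg/kg or 100 µL PBS vehicle, five days a week until control tumors reached maximum size. Tumor volume from calipers as L × W2/2.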

In data set [12] the target is T1, Protein deacetylase HDAC6 (Mus musculus). The experiment in a line: Inhibition of HDAC6 in mouse SM1 cells assessed as reduction in IL-6 stimulated PDL1 overexpression at 5 uM pretreated for 1 hr followed by IL-6 stimulation for overnight by western blot analysis. The data set is classed as cell-based. The essentials:
as §3

The test system of data set [13] is Mus musculus. Kind of data set: Antitumor immunity against mouse SM1 cells implanted in flank of immunocompetent C57BL/6 mouse assessed as increase in infiltration of NKT cells at 25 mg/kg, ip administered 1 week post-implantation by flow cytometry. The class given is functional, organism-based.
Data set [14] deals with T1, Protein deacetylase HDAC6 (Mus musculus). The experiment in a line: Inhibition of HDAC6 in mouse SM1 cells assessed as reduction in IL-6 stimulated CD274 gene expression at 5 uM pretreated for 1 hr followed by IL-6 stimulation for overnight by qRT-PCR analysis. The data set is classed as cell-based. The method, boiled down:
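SM1 cells serum-starved overnight, pretreated 1 h with 5 µM compound, then given recombinant murine IL-6 at 30 ng/mL overnight. Total RNA extracted with Trizol; PD-L1 mRNA measured by qRT-PCR, normalized to GAPDH by the Pfaffl method, in arbitrary units.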

Data set [15] deals with Mus musculus. Kind of data set: Antitumor immunity against mouse SM1 cells implanted in flank of immunocompetent C57BL/6 mouse assessed as infiltration of intratumoral CD8+ cells at 25 mg/kg, ip administered 1 week post-implantation by flow cytometry. The data set is classed as functional, organism-based.
The nature of data set [16]: Half life in human hepatocytes. The data set is classed as ADME, cell-based, Hepatocyte. The method, boiled down:
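Half-life in minutes measured in mouse and human hepatocytes.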

Another data set deals with T-24. The experiment in a line: Induction of cell death in human T24 cells at 0.1 to 25 uM. The data set is classed as cell-based. The settings on record: t-24, 25 µM.

Sequence of Voltage-gated inwardly rectifying potassium channel KCNH2 (Q12809 whole entry): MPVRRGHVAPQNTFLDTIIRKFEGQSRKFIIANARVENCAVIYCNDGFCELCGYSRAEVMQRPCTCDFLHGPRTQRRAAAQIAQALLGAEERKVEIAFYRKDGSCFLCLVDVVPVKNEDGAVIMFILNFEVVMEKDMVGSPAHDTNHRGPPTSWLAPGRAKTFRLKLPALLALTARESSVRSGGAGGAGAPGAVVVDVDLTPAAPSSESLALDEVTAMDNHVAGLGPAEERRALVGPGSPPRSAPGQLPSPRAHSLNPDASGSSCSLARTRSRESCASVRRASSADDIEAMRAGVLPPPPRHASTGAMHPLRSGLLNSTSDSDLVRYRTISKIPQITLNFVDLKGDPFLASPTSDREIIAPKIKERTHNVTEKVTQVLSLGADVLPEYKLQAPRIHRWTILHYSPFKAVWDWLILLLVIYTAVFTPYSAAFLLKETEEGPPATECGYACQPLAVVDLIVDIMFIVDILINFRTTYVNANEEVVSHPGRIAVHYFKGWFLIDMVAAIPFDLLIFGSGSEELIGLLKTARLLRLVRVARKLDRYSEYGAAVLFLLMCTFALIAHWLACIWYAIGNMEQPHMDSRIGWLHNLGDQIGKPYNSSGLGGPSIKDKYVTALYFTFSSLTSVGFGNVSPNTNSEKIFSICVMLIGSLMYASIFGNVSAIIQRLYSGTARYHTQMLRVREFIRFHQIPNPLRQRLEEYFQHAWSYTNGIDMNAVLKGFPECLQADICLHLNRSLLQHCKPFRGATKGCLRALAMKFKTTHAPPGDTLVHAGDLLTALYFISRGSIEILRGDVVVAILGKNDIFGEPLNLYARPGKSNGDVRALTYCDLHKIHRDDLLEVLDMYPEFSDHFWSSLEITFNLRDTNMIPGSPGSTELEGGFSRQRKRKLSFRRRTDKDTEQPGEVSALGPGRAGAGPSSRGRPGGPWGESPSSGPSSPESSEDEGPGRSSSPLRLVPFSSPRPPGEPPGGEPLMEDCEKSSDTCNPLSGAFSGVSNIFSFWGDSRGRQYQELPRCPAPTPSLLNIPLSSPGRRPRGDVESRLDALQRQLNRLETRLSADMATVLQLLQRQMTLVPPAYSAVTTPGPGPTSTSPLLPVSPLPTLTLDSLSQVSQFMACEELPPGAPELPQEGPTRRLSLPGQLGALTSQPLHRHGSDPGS

As for `O=C(NCCc1cc(C(=O)NO)no1)c1ccc(Cl)c(Cl)c1`, the Activity result (in data set [1]; in [2]; in [8]; in [9]; in [10]; in the data set on PC-3) was “Non-Toxic” throughout. For the same compound, the Activity entry in the data set with T-24 is on record as “Non-Toxic”. The IC50 in data set [3] is greater than 30 µM. Moreover, the outcome with Mus musculus [4], with Mus musculus [13] and in the data set with Mus musculus [15] was Active. Further, the half-life is 2.25 h in data set [5], 0.617 h in [7] and 1.8 h in data set [16]. For the same compound, the inhibition result (in data set [6]; in the data set on Mus musculus [11]; in data set [12]; in [14]) was “Active” in each case.

These data come from ChEMBL document CHEMBL4354804, “Discovery of a New Isoxazole-3-hydroxamate-Based Histone Deacetylase 6 Inhibitor SS-208 with Antitumor Activity in Syngeneic Melanoma Mouse Models” (J Med Chem, 2019).
